Assay results from different studies.
Protocols differ between the studies behind these lines.
Matrix: plasma

| SMILES | system | setting | AUC(0-t) |
| --- | --- | --- | --- |
| C[C@@H](Nc1cc(F)cc(F)c1)c1cc(C(=O)N(C)C)cc2c(=O)cc(N3CCOCC3)oc12 | human | oral, 360 mg, single dose, patients | 8350 ng·h/mL |
| Nc1cc(C(F)(F)F)c(-c2cc(N3CCOCC3)nc(N3CCOCC3)n2)cn1 | human | oral, 100 mg/day, patients | 8800 ng·h/mL |
| Cc1nc(NC(=O)N2CCC[C@H]2C(N)=O)sc1-c1ccnc(C(C)(C)C(F)(F)F)c1 | human | oral, 270 mg, patients | 25300 ng·h/mL |
| COc1ccc([C@@H]2CN(C(=O)[C@@H](O)CO)C[C@@]2(C)[C@@H](C)O)cc1OC1CN(c2ccc(C)cn2)C1 | human | oral, 30 mg, single dose, healthy volunteers | 5620 ng·h/mL |
| CCNCCCNC/C=C\CNCCCNCC | human | intravenous, 100 mg, patients, infusion | 304 ng·h/mL |
| COCCOc1cnc2ccn([C@H](C)c3nnc4c(F)cc(-c5cnn(C)c5)cn34)c(=O)c2c1 | human | oral, 200 mg, multiple doses, once daily, patients | 36900 ng·h/mL |
| C[C@@H](c1ccc2nccn2c1)n1nnc2ncc(-c3cnn(C)c3)nc21 | human | oral, 200 mg | 3980 ng·h/mL |
| COc1cc2c(cc1OC)CN(CCc1ccc(NC(=O)c3cc(OC)c(OC)cc3NC(=O)c3cnc4ccccc4c3)cc1)CC2 | human | intravenous, 1.5 mg/kg, patients | 10.5 µM·h |
| CC(C)(O)c1ccccc1-c1ccc2[nH]c(/C=C/c3ccc(C(F)(F)F)cc3)nc2c1 | male human | oral, 1 mg, single dose, fasted | 83 ng·h/mL |
| C#Cc1cccc(Nc2ncnc3cc(OCCOC)c(OCCOC)cc23)c1 | human | oral, 50 mg, patients | 12.5 µM·h |
| OC[C@H]1O[C@@H](c2ccc(Cl)c(Cc3ccc(O[C@H]4CCOC4)cc3)c2)[C@H](O)[C@@H](O)[C@@H]1O | human | oral, 10 mg, single dose | 1.63 µM·h |
| COc1cc(N2CCC(N3CCN(C)CC3)CC2)ccc1Nc1ncnc(Nc2ccccc2S(=O)(=O)C(C)C)n1 | human | oral, 200 mg, multiple doses, patients | 9170 ng·h/mL |
| C[C@@]1(c2cc(NC(=O)c3ccc(C#N)cn3)ccc2F)C=CSC(N)=N1 | human | oral, 30 mg, single dose | 2510 ng·h/mL |
| CC(=O)Oc1ccccc1C(=O)O | human | oral, 650 mg, healthy volunteers | 2630 ng·h/mL |
| CC(C)n1cc(C#N)c2cc(-n3cc(C(=O)O)cn3)ccc21 | human | oral, 100 mg, single dose, fasted, healthy volunteers | 19400 ng·h/mL |
| FC(F)(F)c1ccc(CNc2ccc(Cc3c[nH]c4ncc(Cl)cc34)cn2)cn1 | human | oral, 600 mg, multiple doses, patients | 13300 ng·h/mL |
| CO[C@@H]1[C@H](OC(=O)N2CC(CCN3CCOCC3)C2)CC[C@]2(CO2)[C@H]1[C@@]1(C)O[C@@H]1CC=C(C)C | human | subcutaneous, 0.2 mg, single dose, healthy volunteers | 0.24 ng·h/mL |
| CO[C@H]1CC[C@H](N2C(=O)CNc3ncc(-c4ccc(C(C)(C)O)nc4)nc32)CC1 | human | oral, 7.5 mg, patients | 319 ng·h/mL |
